Screening data from PubChem BioAssay.
ARFGAP1 inhibitor = inhibitors of rat ARFGAP1 GAP activity, primary screen, biochemical, fluorescence polarization, GDP tracer | inhibition, % at 16.5 µM | ADP-ribosylation factor GTPase-activating protein 1 (Rattus norvegicus), Q62848 | 0.26% of 360,000 active | Arfgap1-stimulated ARF1 GTP hydrolysis, GDP FP detection | AID 651572, 2012;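 active = inhibition above a per-plate limit, mean inhibition of low control wells plus 3 SD, cut at about 25% in these data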
Target sequence (Q62848 1-136 limits assumed): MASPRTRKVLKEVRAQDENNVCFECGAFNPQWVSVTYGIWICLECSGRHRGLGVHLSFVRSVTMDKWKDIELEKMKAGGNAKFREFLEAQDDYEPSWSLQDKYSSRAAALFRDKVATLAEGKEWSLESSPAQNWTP
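System: truncated rat Arfgap1 GAP domain / Medium: HEPES-based buffer, pH 7.5 / Also added: N-terminally truncated human ARF1-GTP substrate / Incubation: enzyme reaction 120 min at 25 °C after 20 min preincubation / Measured by: FP of antibody-bound GDP Alexa 633 tracer, ex 620/em 688 nm / Replicates: singlicate, each compound tested once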
HGIII-sPLA2 inh = human group III sPLA2 inhibitors, primary screen, biochemical, QFRET, BODIPY PC-A2 liposome substrate. QFRET BODIPY PC-A2 liposome hydrolysis, fluorescence. 0.56% of 370,000 active. Group 3 secretory phospholipase A2 (Homo sapiens), Q9NZ20. inhibition, % at 12.2 µM. AID 743126, 2013;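 active = inhibition above mean plus 3 SD of compounds lying within the high and low control bounds, cut at about 19% in these data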
SKKanGAS inh = S. pyogenes SKKanGAS growth inhibitors in kanamycin, primary screen, streptokinase expression inhibitor project, SKKanGAS strain, BacTiter-Glo luminescence | 6 h | inhibition, % at 7.5 µM | 1.3% of 300,000 active;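 active = mean replicate score, as percent of positive control median, at least 50; inconclusive = mean below 50 but one replicate at or above 50; inactive = mean and every replicate below 50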;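 also: strain carries kanamycin resistance gene driven by streptokinase promoter and grows in 40 µg/ml kanamycin; loss of luminescence reflects streptokinase promoter inhibition or plain growth inhibition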
ASAP1 inh = inhibitors of human ASAP1 ArfGAP activity, primary screen, biochemical, fluorescence polarization; Arf-GAP with SH3 domain, ANK repeat and PH domain-containing protein 1 (Homo sapiens), …; ASAP1-stimulated ARF1 GTP hydrolysis, GDP FP detection; inhibition, % at 16.5 µM; 0.19% of 360,000 active; in the data active = inhibition above about 25%
Calb FLC = C. albicans growth inhibition with fluconazole, primary screen, CaCi-2 strain, Alamar Blue fluorescence; C. albicans CaCi-2 + fluconazole, 48 h; growth inhibition, % (no concentration beside the values); 0.57% of 300,000 active;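 active = growth inhibition above about 58% in most replicates, limit read from the data, passing the limit was not always enough; inconclusive = exactly half the replicates above a set limit; inactive = most replicates below a set limit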;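 also: all wells also contain fluconazole at 8 µg/ml as a sub-toxic cotreatment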
ARFGAP1 confirm = ARFGAP1 inhibitor hit confirmation, biochemical, fluorescence polarization, triplicate. AID 651608, 2012. inhibition, % at 16.5 µM. ARFGAP1-stimulated ARF1 GTP hydrolysis, GDP tracer FP. shares compounds with ARFGAP1 inhibitor. 30% of 890 active;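 active = average inhibition over triplicates above the hit cutoff set in the earlier primary screen, cut at about 25% in these data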
Hits are given with their value; - = inactive; ? = inconclusive; . = no result shown; + = active, no number. Only some compounds are listed: those with a hit (about 2.3% of all), similar ones and a draw of the others.

SMILES	ARFGAP1 inhibitor	HGIII-sPLA2 inh	SKKanGAS inh	ASAP1 inh	Calb FLC	ARFGAP1 confirm
Cc1ccc(S(=O)(=O)N(Cc2ccccc2F)C(=O)N2CCN(C)CC2)cc1	28.7	-	-	-	-	-
COc1cc(O)c(C(CC(=O)N2CCCC(C)C2)c2ccccc2)c(OC)c1 (stereo unspecified)	.	-	.	.	.	.
O=C(Nc1ccc2oc(=O)ccc2c1)c1ccc(-c2cccc([N+](=O)[O-])c2)o1	71	-	-	63	-	107
COc1cc(O)c(CC=C(C)C)c(O)c1C(=O)CCc1ccc(O)cc1	28.6	-	97.7	-	-	28.6
CCOc1ccccc1C(=O)N(CN1CCCC1=O)c1cccc(Cl)c1	38	-	-	-	-	-
COc1ccc(-c2cc3ccccc3oc2=O)cc1NC(=O)c1cccnc1	34	-	-	-	-	34
Cc1ccc(NC(=O)OC2CC3CC2[C@H]2CCCCN2C3)cc1C (stereo partly specified)	.	-	.	.	.	.
COc1ccc(NC2=C(NCCO)C(=O)c3ccccc3C2=O)cc1	28	-	-	-	-	-
COc1ccc(OC)c(C2C(C(=O)Nc3nc4ccccc4s3)=C(C)NC3=C2C(=O)CCC3)c1 (stereo unspecified)	24.8	-	-	-	-	-
COc1ccc(NC(=O)Cn2nnc(-c3ccccc3NC(=O)c3ccco3)n2)cc1	-	-	-	-	-	.
C=C(C)CC1(NC(C)c2ccccc2)CCCCC1 (stereo unspecified)	31	-	-	-	-	-
CCCCNC(=O)C[C@@H]1C(=O)N(CCc2ccc(Cl)cc2)C2=CCCCC[C@]21C(=O)OC	.	-	.	.	.	.
S=C(NCCCN1CCN(CCCNC(=S)NC2CCCCC2)CC1)NC1CCCCC1	-	-	.	-	.	.
CN(CCc1ccccn1)C(=O)c1ccc2c(c1)ncn2C1CCCCC1	.	-	.	.	.	.
Cc1onc(-c2ccccc2)c1C(=O)NCc1ccc2c(c1)OCO2	-	-	-	-	-	.
O=C(Nc1ccn(CCCNCCc2ccccn2)c(=O)n1)OCc1ccccc1	-	-	.	-	.	.
Cc1ccc(S(=O)(=O)N2CCC(=O)N(CCOC(=O)Nc3ccc(C)c(C)c3)CC2)cc1	35.0	-	-	-	-	-
CC(C)(C)c1ccc(-c2nnc(SCC(=O)Nc3ccc(S(=O)(=O)Nc4nccs4)cc3)n2Cc2ccco2)cc1	.	-	.	.	.	.
COc1ccc([C@H]2C[C@@H](n3cc(COC(=O)c4ccccc4)nn3)[C@H](O)CN2C(=O)C2CCCCC2)cc1	26.2	-	.	-	.	-
CCCCCCCCN1C(=O)[C@@H](CC(=O)NCCc2ccccc2OC)C[C@@]2(C(=O)OC)C1=C[C@H](C1CCCC1)O[C@@H]2C	-	-	.	-	.	.
CN(CCO)c1ccc2c(c1)Oc1ccccc1CN(Cc1cn(Cc3ccc(F)cc3)nn1)S2(=O)=O	.	-	.	.	.	.
O=C(CN1CCN(c2nc(-c3ccccc3)cs2)CC1)Nc1ccc(Cl)c(Cl)c1	.	-	.	.	.	.
Cc1nc(CSc2ccc(Cl)cc2)cc(N2CC(C)OC(C)C2)n1 (stereo unspecified)	24.6	-	-	-	-	-
Cc1sc2nc(SCC(=O)N3CC(C)OC(C)C3)n(C)c(=O)c2c1C (stereo unspecified)	25.6	-	-	-	-	-
COc1ccc(/C=C/c2nc(N)nc(-c3ccccc3O)n2)cc1OC	29.6	-	-	-	-	37.8
C=CCOC(=O)c1ccc(N2CCN(c3ccccc3)CC2)nc1	40.3	-	-	-	-	-
CCCn1cc(CCC(=O)Nc2ccc(Oc3cccnc3)cc2)c2ccccc21	-	-	.	-	.	.
CCCC1CCC2(CC1)CCC2OC(=O)Nc1ccccc1C (stereo unspecified)	.	-	.	.	.	.
C=CCOc1ccc(/C=C/C(=O)Nc2ccc(C(=O)NC)cc2)cc1	29	-	-	-	-	37
O=C(CSc1nnc(-c2cccnc2)n1C1CCCCC1)NC1CCCCCC1	.	-	.	.	.	.
